# Measurements collected from several papers.
# Each line is one published result; the experiments were not run side by side.
# Target: Dual specificity protein kinase CLK2 (CLK2, Homo sapiens, UniProt P49760)
# Technique: competition with immobilised ligand
Compound,observed,tested at,remaining binding [%]
c1cncc(-c2cccc(Nc3nccc(NC4CCCCC4)n3)c2)c1,binding,10 µM,15
CNC(=O)[C@@H]1CC[C@@H](n2c(-c3ccc4cnccc4c3)nc3ccc(C(=O)NCc4cccc(C(N)=O)c4)cc32)C1,binding,1 µM,100
C[C@@]1(Cc2ccc(C#N)cc2)C(=O)N(c2cc(Cl)cc(Cl)c2)c2ncc(C(=O)NC3(c4nc(C5CCC5)no4)CC3)n21,cell-free assay,1 µM,100
O=C(Nc1c[nH]nc1C(=O)NC1CCNCC1)c1cc(F)cc(F)c1,binding,1 µM,100
O=C(c1ccc(Nc2nccc(-c3cc4ccccc4s3)n2)cc1)N1CCC(N2CCCC2)CC1,binding,1 µM,39
Cc1nc(Cc2cccc(C(F)(F)F)c2)sc1-c1ccc(C(N)=O)nc1,cell-free assay,1 µM,100
O=C(c1ccc(Nc2ncc(Cl)c(-c3cc4ccccc4s3)n2)cc1)N1CCC(N2CCCC2)CC1,binding,1 µM,6.7
CN(CCCC(F)(F)F)c1nccc(-c2cnn3ncccc23)n1,binding,1 µM,47
CC(=O)C1=C(C)N(c2cccc(C(F)(F)F)c2)C(=O)N[C@@H]1c1ccc(C#N)nc1,cell-free assay,1 µM,100
COc1cnc(Nc2cccc(S(N)(=O)=O)c2)nc1N1CCN(c2ccccc2)CC1,binding,1 µM,99
O=C(NCCCN1CCOCC1)c1ccc(Nc2nccc(-c3cc4ccccc4s3)n2)cc1,binding,1 µM,28
COc1ncc2cc3ccccc3nc2c1C#N,cell-free assay,5 µM,76
CCOC(=O)c1cc2cc(-c3cc(C(=O)NCc4ccc(C(=O)O)cc4)nn3C)ccc2[nH]1,cell-free assay,0.1 µM,96
C[C@@H](c1ccc(-n2cnc3c(N)ncnc32)cc1)N1CCc2nn(C)c(Cc3ccccc3)c2C1=O,binding,0.1 µM,79
